Four compounds from ChEMBL document CHEMBL1124035, “1-Amino-substituted 4-methyl-5H-pyrido[4,3-b]indoles (gamma-carbolines) as tricyclic analogues of ellipticines: a new class of antineoplastic agents” (1988) can be followed below.

What is called T/C is the ratio of treated to control.

Experiment [1] concerns Mus musculus. Nature of the experiment: Antitumor activity against P388 leukemia in intraperitoneally for 5 days. It counts as functional. Put shortly: (§1)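 CDF1 hybrid male or female mice, 10 per group, were inoculated ip with 10^6 viable P388 cells on day 0. Drugs in distilled water were given ip (0.1 mL/10 g body weight) daily D1-5. Vehicle, 5-fluorouracil and BD 84 were given the same way. T/C = median survival day of treated / controls × 100; T/C > 128% was significant; cures counted at D60.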

Experiment [2] has as its system Mus musculus. Nature of the experiment: Antitumor activity against P388 leukemia in mice at a dose of 20 mg/kg administered intraperitoneally for 5 days. Conditions: route intraperitoneal. It counts as functional. Put shortly: as §1
The subject of experiment [3] is Mus musculus. The experiment can be described thus: Antitumor activity against P388 leukemia in mice at a dose of 40 mg/kg administered intraperitoneally for 5 days. It counts as functional. As to conditions: route intraperitoneal. An outline of the steps:
(§2)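 CDF1 hybrid male or female mice, 10 per group, were inoculated ip on day 0 with 10^6 viable P388 leukemia cells. Drug in distilled water was given ip (0.1 mL/10 g body weight) daily on days 1-5, with vehicle, 5-fluorouracil and BD 84 controls given the same way. T/C = median survival of treated/controls × 100; T/C > 128% counted as significant.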

For experiment [4], the system named is L1210. The experiment can be described thus: Ability to reduce the cell count to 50% in L1210 culture cells. It counts as functional. Conditions: Mus musculus, read-out: ID50 (the source's name). An outline of the steps: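 L1210 cells in exponential growth in RPMI 1640 with 2 mM glutamine, penicillin/streptomycin and 10% FCS, 37 °C, 5% CO2. Drugs dissolved in distilled water were added to cells at 0.8 × 10^5 cells/mL for 48 h, then cells were counted. ID50 is the concentration halving cell proliferation versus controls, from regression of dose-response data; mean of two independent experiments.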

The test system of experiment [5] is Calf thymus DNA. Nature of the experiment: Apparent DNA affinity constant. Conditions: Bos taurus. It counts as nucleic-acid assay. An outline of the steps:
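Apparent DNA affinity constant was measured by competition with ethidium bromide. Buffer was 20 mM Na2HPO4/NaH2PO4, 0.1 M NaCl, 1 mM EDTA, pH 7.4, with calf thymus DNA at 10 μg/mL. Values are given in 10^6 M⁻¹.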

In experiment [6] the test system is Mus musculus. Nature of the experiment: Antitumor activity against P388 leukemia in mice at a dose of 80 mg/kg administered intraperitoneally for 5 days. It counts as functional, organism-based. Set-up: dose 80 mg/kg. Put shortly:
as §2

As for `CCN(CC)CCCNc1[nH]cc(C)c2nc3ccc(OC)cc3c1-2`, the T/C was 147% in experiment [1], 149% in experiment [2], 176% in experiment [3] and “Toxic” in experiment [6]. Also, the IC50 in experiment [4] came to 0.3 µM. The K aff in experiment [5] came to 220000 M⁻¹.
As to `COc1ccc2c(c1)c1c(NCC(C)CN(C)C)ncc(C)c1n2C` (configuration not stated), the IC50 in experiment [4] worked out at 1 µM. Besides, the K aff in experiment [5] was determined as 150000 M⁻¹.
Consider `CCN(CC)CCCCNc1ncc(C)c2c1c1cc(OC)ccc1n2C`, for which, in experiment [4], the IC50 amounted to 1.3 µM. Moreover, the K aff in experiment [5] is 460000 M⁻¹.
In the case of `Cc1cnc(NCC(C)CN(C)C)c2c3cc(O)ccc3n(C)c12` (configuration not stated), the IC50 in experiment [4] amounted to 0.01 µM. Further, in experiment [5], the K aff came out at 140000 M⁻¹.
